Bioassay records from PubChem.
E-selectin induc: E-selectin induction in HUVECs, primary screen, imaging, HUVEC, immunofluorescence imaging, single point; normalized: neutral wells 0, TNF-alpha wells 100; activation, % at 7.58 µM; 260,000 tested, 0.37% active;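 active means mean E-selectin-positive cell signal at least 10% of the positive control, reached in at least 60% of replicates, without over 20% cell loss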
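Read-out: % PE-positive cells | Test system: HUVEC | Doses: One compound dose added by pin transfer | Buffer or medium: EGM-2 over gelatin coat | Signal: Immunofluorescence imaging | Benchmarks: TNF-alpha, DMSO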
S100A4 MyoIIA: inhibitors of S100A4-myosin IIA peptide binding, primary screen, biochemical, fluorescence polarization, TAMRA-MyoIIA peptide. Protein S100-A4 (Homo sapiens), P26447. inhibition, % at 10.7 µM. 360,000 tested, 0.14% active. AID 652163, 2013;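 active means mean inhibition of at least 70% across replicates, with every replicate also reaching that level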
Target sequence (P26447 whole entry, looked up): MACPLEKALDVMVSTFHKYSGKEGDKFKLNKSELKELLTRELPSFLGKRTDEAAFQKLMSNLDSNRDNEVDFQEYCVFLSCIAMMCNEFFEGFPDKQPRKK
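Assay system: human S100A4 monomer with TAMRA-labelled myosin IIA peptide / Buffer or medium: Calcium-containing HEPES buffer, pH 7.2 / Reagent: TAMRA-labelled myosin IIA heavy-chain peptide probe, 5 nM / Compound: one dose per compound / Timing: polarization read 5 min after assay mix addition, stable 5–60 min / Benchmarks: neutral control DMSO, positive control TFP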
miR-122 sensor: miR-122 Renilla sensor signal increase in Huh7, primary screen, miR-122 inhibitor project, cell-based, single point, plate reader | Huh7 miR-122 Renilla luciferase sensor, 48 h; neutral wells = 0, positive control = 100 | activation (reporter increase), % at 12.5 µM | 340,000 tested, 0.3% active | AID 602342, 2012;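 active means mean replicate activation score at least 90 and every replicate individually at or above 90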;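 further: higher luciferase means less miR-122 activity so hits act as miR-122 inhibitors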
FGF22 binding: binders of human FGF22 protein, primary screen, FGF22 synaptogenesis inhibitor project, biophysical, thermal shift, single point; Fibroblast growth factor 22 (Homo sapiens), Q9HCT0; activity (Tm shift, normalised), % at 9.99 µM; 340,000 tested, 1.5% active; recombinant FGF22 thermal shift, SYPRO orange fluorescence; percent of sucrose octasulfate shift, DMSO zero;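 active means mean Tm shift, scaled 0 neutral to 100 positive control, at about 1.3% or above, every replicate too, limit read from the data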
Target sequence (Q9HCT0 whole entry, looked up): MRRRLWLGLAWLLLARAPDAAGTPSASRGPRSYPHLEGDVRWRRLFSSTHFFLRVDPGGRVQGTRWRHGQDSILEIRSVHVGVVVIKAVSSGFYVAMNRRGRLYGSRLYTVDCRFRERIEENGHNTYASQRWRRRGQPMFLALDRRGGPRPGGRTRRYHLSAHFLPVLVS
SIRT5 block: SIRT5 desuccinylase inhibitors, primary screen, biochemical, fluorescence imaging, single point, set 5; Purified SirT5, succinyl-peptide AMC, trypsin-coupled fluorescence; inhibition, % at 15 µM; 330,000 tested, 1.1% active; AID 652115, 2013; in the data active means inhibition above about 15%
Target sequence (Q9NXA8 whole entry, looked up): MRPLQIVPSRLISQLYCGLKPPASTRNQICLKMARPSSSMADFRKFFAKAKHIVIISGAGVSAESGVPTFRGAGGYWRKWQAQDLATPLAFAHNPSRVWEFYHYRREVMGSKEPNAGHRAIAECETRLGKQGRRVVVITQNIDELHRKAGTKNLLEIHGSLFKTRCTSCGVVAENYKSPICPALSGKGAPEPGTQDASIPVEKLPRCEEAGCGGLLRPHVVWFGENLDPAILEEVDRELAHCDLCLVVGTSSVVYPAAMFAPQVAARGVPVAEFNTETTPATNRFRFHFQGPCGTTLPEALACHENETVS
Of the large screens only hits and unclear results are named; the others gave an inactive call; [ ] = dose if it differs, or a comment. Rows were chosen to be rich in hits. Some 2.5% of all compounds tested hit in one or more screens of this group.

COCCOC(=O)N1C(=O)[C@@]2(c3cc(C#CCCO)ccc31)[C@H](c1ccccc1OCCO)N1[C@H](c3ccccc3)[C@H](c3ccccc3)OC(=O)[C@H]1[C@@H]2C(=O)N1CCN(c2ncccn2)CC1	SIRT5 block 19.0 (no result: E-selectin induc, miR-122 sensor)
Cc1ccc([N+](=O)[O-])cc1N(CC(=O)Nc1ccc(S(=O)(=O)Nc2cccc(C(F)(F)F)c2)cc1)S(C)(=O)=O	miR-122 sensor 123.1 (no result: E-selectin induc, S100A4 MyoIIA, FGF22 binding, SIRT5 block)
CN(C)S(=O)(=O)c1ccc(C(=O)OCc2ccc([N+](=O)[O-])cc2)cc1	FGF22 binding 44 (no result: E-selectin induc, miR-122 sensor)
O=C(Nc1ccc(F)cc1)N1CCCCN2[C@H](CO)[C@@H](c3ccc(C4=CCCCC4)cc3)[C@H]2C1	none
CCOC(=O)[C@@H]1[C@H]2COc3ccccc3[C@@H]2N2C(=O)N(c3ccc(Cl)cc3)C(=O)[C@]12C	FGF22 binding 43.6
O=C(C[C@H]1CC[C@@H]2[C@H](COC[C@@H](O)CN2C(=O)Nc2cccc(Cl)c2)O1)NCc1ccccc1F	none
CN1C(=O)c2cc(NC(=O)c3cccc(Cl)c3)ccc2OC[C@H]2O[C@@H](CC(=O)NC3CCCCC3)CC[C@H]21	FGF22 binding 1.4 (no result: S100A4 MyoIIA, SIRT5 block)
O=C(c1ccccc1[N+](=O)[O-])N1CCN(c2ccc(N3CCOCC3)nn2)CC1	E-selectin induc 58 (no result: miR-122 sensor)
Cc1noc(C)c1NC(=O)N[C@H]1CC[C@H](CCNC(=O)C2CC2)O[C@@H]1CO	none (no result: miR-122 sensor)
CC1CC(C)CN(S(=O)(=O)c2ccc3c(c2)oc(=O)n3CC(=O)NCc2cccnc2)C1 (stereo not given)	SIRT5 block 22
Cc1ccc([N+](=O)[O-])cc1CN1CCN(c2ncc(Cc3ccccc3)cn2)CC1	FGF22 binding 43 (no result: miR-122 sensor, SIRT5 block)
COc1ccc(OCC(=O)Nc2ccc3c(c2)CCC3)cc1	none (no result: E-selectin induc)
CCCN(C)C[C@H]1OCCCC[C@H](C)Oc2ccc(NC(=O)NC3CCCCC3)cc2C(=O)N([C@@H](C)CO)C[C@H]1C	none
COc1ccc(C)cc1NC(=O)NCc1ccco1	none (no result: miR-122 sensor)
C[C@@H]1CN([C@H](C)CO)S(=O)(=O)c2ccc(C#Cc3ccccn3)cc2O[C@@H]1CN(C)Cc1cccc(F)c1	SIRT5 block 27
Cc1ccc(NC(=S)Nc2ccc(F)cc2)c(C)c1	FGF22 binding 43.9 (no result: E-selectin induc)
CC(C)(C)OC(=O)NCc1ccc(CNC(=O)c2nc[nH]c2C(=O)NCc2ccc(CNC(=O)OC(C)(C)C)cc2)cc1	SIRT5 block 16.0
CC(=O)Nc1ccc2c(COC(=O)CC3Sc4ccccc4NC3=O)cc(=O)oc2c1 (stereo not given)	FGF22 binding 43 (no result: E-selectin induc, miR-122 sensor)
C[C@H](NC(=O)C[C@@H]1CC[C@@H]2[C@H](COc3ccc(NS(=O)(=O)c4ccc(Cl)cc4)cc3C(=O)N2C)O1)c1ccccc1	none
COc1ccc(C(=O)NC2CC3CCCC(C2)N3Cc2ccccc2)c(OC)c1 (stereo not given)	SIRT5 block 24 (no result: E-selectin induc)
COC(=O)c1cc(OC)c(OC)cc1NC(=O)c1cccc(C)c1	none
Cc1ccccc1C(=O)N1CCC(C(=O)OCC(=O)Nc2cccc([N+](=O)[O-])c2C)CC1	none (no result: miR-122 sensor)
CC(=O)c1c(C)[nH]c(C(=O)Nc2ccc(Cl)cc2)c1C	none
CN1c2ccc(-c3ccc(F)cc3)cc2[C@@H]2[C@@H](CCN2C(=O)c2ccncc2)[C@@H]1CO	SIRT5 block 19
CCN(CC)S(=O)(=O)c1cc(C(=O)N(C)CC(=O)Nc2ccc(Cl)cc2)ccc1Cl	miR-122 sensor 168.4
CCCNC(=O)C/C(C)=N/NC(=O)COc1ccc(C)cc1Br	none (no result: E-selectin induc, SIRT5 block)
C[C@@H]1CN([C@H](C)CO)C(=O)Cc2cc(NC(=O)CCC(F)(F)F)ccc2O[C@@H]1CN(C)S(C)(=O)=O	E-selectin induc 39 (no result: S100A4 MyoIIA, FGF22 binding, SIRT5 block)
O=C(NC1CCCC1)N1CCCCN2[C@H](C1)[C@H](c1ccc(/C=C/c3ccccc3)cc1)[C@@H]2CO	SIRT5 block 28
Cc1ccc(S(=O)(=O)N(C)C[C@@H]2OCCCC[C@H](C)Oc3ccc(NS(=O)(=O)c4ccc(F)cc4)cc3C(=O)N([C@@H](C)CO)C[C@@H]2C)cc1	SIRT5 block 20
COc1ccccc1NC(=O)Nc1nc(CC(=O)Nc2ccc(OC)c(OC)c2)cs1	none (no result: miR-122 sensor)
COc1ccc2ccccc2c1/C=N/NC(=O)c1nnn(-c2nonc2N)c1C(C)C	SIRT5 block 28
CNC(=O)c1cc2c(ccc3ccccc32)o1	E-selectin induc 78.3 (no result: miR-122 sensor)
CC(=O)N1CCc2c(sc(NC(=O)C3COc4ccccc4O3)c2C(N)=O)C1 (stereo not given)	none
CO[C@@H]1CC[C@H]2CCN(C)C(=O)[C@@H](C)[C@H](OC)CN(C)C(=O)c3cc(C#N)ccc3OC[C@@H]1O2	none (no result: miR-122 sensor)
CCCC(=O)Nc1ccc(-c2cn3cccnc3n2)cc1	none (no result: miR-122 sensor)
Cc1ccc(Cn2cc(/C=N/NC(=O)Cc3nnc(NC(=O)c4ccc(C)cc4)s3)c3ccccc32)cc1	FGF22 binding 43 (no result: E-selectin induc)
O=C(C[C@H]1C=C[C@@H](NC(=O)Nc2ccccc2)[C@@H](CO)O1)NCc1cccc(F)c1	none (no result: miR-122 sensor, FGF22 binding)
CCCC(=O)Nc1ccc2c(c1)OC[C@@H](C)N(C(=O)CN(C)C)C[C@H](C)[C@H](OC)CN(C)C2=O	none (no result: miR-122 sensor)
COc1cc(N2C(=O)c3ccccc3C2=O)c(Cl)cc1C(=O)OCC(=O)N(C)C	FGF22 binding 43.1 (no result: miR-122 sensor)
Cc1ccc(S(=O)(=O)N[C@@H](Cc2ccccc2)C(=O)N2CCC(C(=O)N[C@@H](CCC(N)=O)C(=O)O)CC2)cc1	E-selectin induc 66 (no result: miR-122 sensor)
COc1ccccc1NC(=O)N1CC(=O)N2[C@H](CO)[C@@H](c3ccc(-c4ccc(F)cc4)cc3)[C@@H]2C1	none (no result: miR-122 sensor, FGF22 binding)
O=C(O)CCn1c(SCc2cccc3ccccc23)nc2ccccc21	none (no result: E-selectin induc, FGF22 binding)
Nc1ccccc1-c1ccccc1N	FGF22 binding 44 (no result: E-selectin induc, miR-122 sensor)
CCN1CCc2c(sc(NC(=O)c3ccc(C(=O)c4ccccc4)cc3)c2C(N)=O)C1	none (no result: E-selectin induc)
Cc1ccc(OCCNC(=O)C2CCCCC2)cc1	S100A4 MyoIIA inconclusive, SIRT5 block 19 (no result: E-selectin induc, miR-122 sensor)
COC(=O)C[C@H]1C[C@@H]2c3cc(NC(=O)Nc4ccccc4)ccc3O[C@@H]2[C@H](CO)O1	none (no result: SIRT5 block)
COCC(=O)Nc1ccc2c(c1)OC[C@@H](C)N(C(=O)Nc1ccccc1F)C[C@@H](C)[C@H](OC)CN(C)C2=O	none (no result: S100A4 MyoIIA, FGF22 binding, SIRT5 block)
COc1ccc(NC(=O)COC(=O)CC2Sc3ccccc3NC2=O)cc1 (stereo not given)	none (no result: E-selectin induc)
COCCOC(=O)N1C(=O)[C@@]2(c3ccccc31)[C@H](C(=O)N1CCN(c3ncccn3)CC1)[C@H]1C(=O)O[C@H](c3ccccc3)[C@H](c3ccccc3)N1[C@@H]2c1ccccc1OCCO	SIRT5 block 15.6 (no result: E-selectin induc, miR-122 sensor)
O=C1CCCCC1Sc1nnc(-c2ccc3c(c2)OCO3)o1 (stereo not given)	FGF22 binding 43 (no result: E-selectin induc, miR-122 sensor)
